Screening data deposited in PubChem BioAssay by The Scripps Research Institute Molecular Screening Center.
Shown are actives, neighbours in structure and some others; about 4.6% of the full set was active somewhere.
OX1R antag-1 – antagonists of human orexin 1 receptor (OX1R) | OX1R-expressing cells, FRET antagonist read-out | inhibition, % at 6.6 µM | O43613 | AID 485270 | 330,000 compounds, 1.8% hits; in the data active = inhibition mostly above about 38%, no sharp cut-off; inactive = mostly below about 40%;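 note: 0% = agonist challenge alone and 100% = reference antagonist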
Target sequence (O43613 whole entry, looked up): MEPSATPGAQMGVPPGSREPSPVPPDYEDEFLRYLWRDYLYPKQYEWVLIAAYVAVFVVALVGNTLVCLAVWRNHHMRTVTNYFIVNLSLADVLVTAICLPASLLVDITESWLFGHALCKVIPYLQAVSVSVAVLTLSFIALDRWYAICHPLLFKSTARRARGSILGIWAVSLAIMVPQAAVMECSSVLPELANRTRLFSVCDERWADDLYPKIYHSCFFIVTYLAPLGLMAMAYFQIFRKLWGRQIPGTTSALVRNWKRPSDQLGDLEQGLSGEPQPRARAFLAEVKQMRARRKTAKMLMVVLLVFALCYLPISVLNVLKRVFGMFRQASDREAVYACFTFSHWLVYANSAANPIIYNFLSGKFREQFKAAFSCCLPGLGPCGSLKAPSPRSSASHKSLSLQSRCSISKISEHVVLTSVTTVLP
TAAR1 ag – human TAAR1 agonism; CHO RD-HGA16 TAAR1, Fluo-8 calcium fluorescence; vehicle wells 0%, saturating PEA agonist 100%; 360,000 compounds, 0.99% hits; AID 624467; activation, % at 3 µM; Q96RJ0;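 active = activation above the mean activation of all test compounds in the run plus 3 SD, cut at about 38% in these data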
Target sequence (Q96RJ0 whole entry, looked up): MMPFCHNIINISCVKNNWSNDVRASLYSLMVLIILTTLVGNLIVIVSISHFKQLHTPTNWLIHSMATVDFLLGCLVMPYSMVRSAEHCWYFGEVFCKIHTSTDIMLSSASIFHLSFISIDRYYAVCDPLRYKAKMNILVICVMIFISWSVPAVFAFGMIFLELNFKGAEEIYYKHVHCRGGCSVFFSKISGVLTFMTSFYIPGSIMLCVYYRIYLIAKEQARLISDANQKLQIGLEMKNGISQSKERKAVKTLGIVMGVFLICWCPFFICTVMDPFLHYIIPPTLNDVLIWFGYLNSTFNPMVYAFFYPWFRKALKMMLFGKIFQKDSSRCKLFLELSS
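System: CHO-derived RD-HGA16 cells with stable Gα16 and human TAAR1 / Times: 17-24 h plating, Fluo-8 75 min 37 °C, 30 min RT / Technique: calcium-sensitive Fluo-8 signal, excitation 470-495, emission 515-575 nm / Measure: % activation relative to PEA EC100 response / Benchmarks: DMSO and PEA EC100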
GPR7 antagonist – blocks human GPR7 receptor signaling; GPR7-expressing cells, fluorescence antagonist assay; inhibition, % at 4.4 µM; 290,000 compounds, 1.1% hits; in the data active = inhibition above about 16%, passing the limit was not always enough;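 note: cells stimulated with the agonist NPW; 0% = agonist with vehicle and 100% = vehicle without agonist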
TAAR1 antag – human TAAR1 antagonism; inhibition, % at 3 µM; Q96RJ0; CHO RD-HGA16 TAAR1, Fluo-8 calcium fluorescence, antagonist; 360,000 compounds, 1.5% hits;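 active = inhibition above a per-plate cutoff, the mean inhibition of test compounds on that plate plus 3 SD, cut at about 49% in these data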;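 note: 0% = DMSO plus EC80 beta-PEA response and 100% = DMSO alone without agonist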
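System: RD-HGA16 CHO cells with stable hTAAR1 and Gα16 | Probe or stimulus: EC80 β-phenethylamine stimulus | Dosing: 3 µM, single point | Times: Dye loading 75 min at 37 °C, then 30 min room temperature | Measured by: Fluo-8 calcium-sensitive fluorescence | Read-out basis: % inhibition of agonist calcium response | Replicates: n of 1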
CHO parental Ca – signal in parental CHO cells, OX1R antagonist counter-screen. parental CHO-K1, ATP-induced calcium, Fluo-8 fluorescence. inhibition, % at 5.6 µM. 330,000 compounds, 0.63% hits. AID 463079;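 active = inhibition above that plate's mean sample inhibition plus 3 SD, cut at about 26% in these data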;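 note: 0% = ATP-challenged DMSO wells and 100% = DMSO wells without ATP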
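Assay system: parental CHO cells; Read-out basis: percent inhibition of ATP-evoked calcium rise, normalized to controls; Benchmarks: ATP and no-ATP DMSO wells; Compound dosing: single nominal dose of 5.6 µM per compound; Signal: Fluo-8 calcium dye fluorescence; Also added: ATP as calcium-mobilizing challenge; Repeats: singlicate.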
OX1R antag-2 – blocks the human orexin 1 receptor; O43613; CHO/OX1R cells, Fluo-8 calcium fluorescence, orexin A; inhibition, % at 5 µM; 330,000 compounds, 0.43% hits; AID 434989;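 active = inhibition above its plate's threshold, mean inhibition of all tested compounds on the plate plus 3 SD, cut at about 37% in these data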;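 note: 0% = orexin A challenge wells and 100% = SB-334867-A antagonist wells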
OX1R HTRF conf – confirmation of human orexin 1 receptor antagonists, HTRF format; shares compounds with OX1R antag-1; OX1R-expressing cells, HTRF antagonist assay; inhibition, % at 6.6 µM; 1,800 compounds, 49% hits; in the data active = inhibition above about 55%;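 note: CHO cells expressing OX1R stimulated with orexin A at about EC80; 0% = agonist challenge alone and 100% = reference antagonist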
CHO-K1 HTRF – counter-screen for OX1R antagonists: effect in parental CHO-K1 cells. shares compounds with OX1R antag-1. HTRF counterscreen. inhibition, % at 6.6 µM. 1,800 compounds, 48% hits. AID 493232; in the data active = inhibition above about 17%;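 note: 0% = agonist challenge with vehicle and 100% = vehicle alone without agonist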
* hit, by the source's call; x = not tested or not shown; + = active, no number.

SMILES | OX1R antag-1 | TAAR1 ag | GPR7 antagonist | TAAR1 antag | CHO parental Ca | OX1R antag-2 | OX1R HTRF conf | CHO-K1 HTRF
Cc1ccn2cc(-c3cccc(NC(=O)c4ccccc4)c3)nc2c1 | 78* | 5 | 11 | 17 | -24 | -24 | 62* | 4
c1ccc(-c2cnn3nnnc3n2)cc1 | + | 17 | -3 | 10 | -8 | -2 | 71* | 115*
CCOC(=O)c1ccc2[nH]c(C)c(C)c2c1 | 93* | -1 | -7 | -12 | -12 | 24 | 66* | 10
Nc1nc2c(s1)COc1ccccc1-2 | 19 | -1 | -10 | -10 | -12 | -11 | x | x
COc1ccc(N(C)C(=O)CCS(=O)(=O)c2cccc3nonc23)cc1 | 117* | 8 | 3 | -11 | -14 | -30 | 46 | 49*
COc1ccc(-n2nc([N+](=O)[O-])c(=NCc3cccnc3)n2O)cc1 | 123* | 0 | 3 | -8 | -9 | -3 | 61* | 78*
CC(C)c1cc(C(=O)Nc2cccc(C(F)(F)F)c2)no1 | 19 | 7 | -7 | 3 | -4 | -2 | x | x
COc1ccc(C2=Nc3ccccc3N(C(=O)c3cnccn3)C2C(=O)NC2CCCC2)cc1 (configuration not stated) | x | 3 | x | -18 | x | x | x | x
COc1ccccc1S(=O)(=O)N(C)C[C@@H]1OCc2cn(nn2)CCCC(=O)N([C@H](C)CO)C[C@H]1C | x | 2 | x | -20 | x | x | x | x
COc1ccc(F)cc1-c1cc(C(=O)N2CCc3ccccc3C2)[nH]n1 | x | 1 | x | 0 | x | x | x | x
O=C(Nc1c[nH]c(=O)[nH]c1=O)c1ccc([N+](=O)[O-])cc1 | 138* | 3 | -4 | -8 | -5 | -6 | 49 | 72*
c1cncc(-c2nnc(-c3cccnc3)nn2)c1 | 88* | 5 | 1 | -5 | -6 | -2 | 39 | 28*
COc1ccccc1CNC(=O)CCS(=O)(=O)c1cccc2nonc12 | 83* | 7 | -3 | -2 | -8 | -31 | 31 | 32*
COCCNC(=O)C(c1ccc(Cl)cc1)N(Cc1ccco1)C(=O)CCC(=O)Nc1ccccn1 (configuration not stated) | 82* | 1 | -3 | -3 | -16 | 9 | 58* | 3
Cc1cc(NC(=O)c2c(F)cccc2F)n(-c2nc3ccccc3[nH]2)n1 | 3 | 4 | -19 | 23 | -21 | -33 | x | x
CCC(=O)Nc1ccc(C(=O)NNC(=O)c2cc([N+](=O)[O-])cc([N+](=O)[O-])c2)cc1 | 181* | 13 | 2 | 6 | 5 | -6 | 19 | 11
CN(C)c1ccc(CC(=O)N2CCCC(c3cc(C(=O)Nc4ccc(F)c(Cl)c4)no3)C2)cc1 (configuration not stated) | x | 3 | x | 9 | x | x | x | x
CCc1nc2c(OCCn3cccc3)cccn2c1N(C)C(=O)c1ccc(C)cc1 | x | -1 | x | 9 | x | x | x | x
C=CCn1c(Cn2c(-c3cnccn3)nc3ccccc32)nc2ccccc21 | x | 3 | x | -3 | x | x | x | x
CCOC(=O)c1nn(-c2ccccc2)c(=O)c2c(N)scc12 | 108* | 0 | -9 | 7 | -13 | -22 | 31 | 17*
C=CCn1c(=O)c(C#N)cc2c(=O)n3ccccc3nc21 | 137* | 7 | 4 | -17 | -6 | -9 | 44 | 34*
COC(=O)c1ccccc1S(=O)(=O)NC(=O)[C@H]1O[C@@H](n2ccc(=O)[nH]c2=O)[C@H](O)[C@@H]1O | x | 0 | x | -3 | x | x | x | x
CN(C(=O)CSc1ncnc2c(-c3cccs3)nsc12)C1CCCCC1 | x | -1 | x | 6 | x | x | x | x
N#C/C(=C\c1ccc([N+](=O)[O-])cc1)c1ccccn1 | 121* | -2 | -10 | 4 | -14 | -7 | 53 | 51*
C=CCNc1nnc(Sc2ncccc2[N+](=O)[O-])s1 | 91* | 6 | 2 | -15 | -9 | -27 | 28 | 33*
SMILES | OX1R antag-1 | TAAR1 ag | GPR7 antagonist | TAAR1 antag | CHO parental Ca | OX1R antag-2 | OX1R HTRF conf | CHO-K1 HTRF
CC1(C(=O)NS(=O)(=O)c2ccccc2Cl)CCN1C(=O)CC1CCCC1 (configuration not stated) | x | 1 | x | -22 | x | x | x | x
COc1ccc(CC(=O)NCc2nnc(SCC(=O)Nc3cccc(F)c3)n2C)cc1 | 92* | -1 | 3 | -2 | -8 | -8 | 17 | -12
COc1ccc(-c2csc(Nc3ncccc3C)n2)cc1OC | 84* | 2 | -16 | -3 | -23 | 24 | 73* | 11
COc1cc2c(=O)n(CCC(=O)NCC3CCCO3)c(=O)n(CC(=O)c3ccc(Cl)cc3)c2cc1OC (configuration not stated) | 93* | 3 | -11 | -34 | -4 | -35 | 27 | 2
Cc1nnc(N/N=C/c2ccccc2O)n1N | 160* | 33 | -11 | -19 | -5 | -17 | 40 | 16
O=[N+]([O-])c1cccc2c(N3CCCC3)ccnc12 | 132* | 4 | -12 | -12 | -5 | 3 | 61* | 101*
O=[N+]([O-])c1c(NCCO)cc(N2CCCCC2)c2nonc12 | 90* | 4 | -5 | -9 | -6 | -11 | 52 | 39*
COc1ccc(-n2nnnc2C(c2ccnc3ccccc23)N2CCN(C/C=C/c3ccccc3)CC2)cc1 (configuration not stated) | x | 1 | x | -31 | x | x | x | x
CCc1ccccc1CC1CN(Cc2ccccc2)Cc2ccccc2N1c1ccc(OC)cc1 (configuration not stated) | x | 4 | x | -22 | x | x | x | x
O=C(CCc1ccccc1)OCC(=O)c1cccc([N+](=O)[O-])c1 | 32 | -1 | -20 | -7 | -5 | -8 | x | x
O=C(N/N=C/c1ccc(O)cc1)c1cc[n+](Cc2ccccc2)cc1 | 90* | 5 | 1 | -4 | -11 | -13 | 39 | 45*
O=C(C1=C[C@H](c2ccccc2)C[C@H](OCCCCO)O1)N1CCOCC1 | 10 | 1 | -13 | -7 | -9 | -2 | x | x
CCCc1c(-c2ccccc2F)ncn1CCc1ccccc1OC | x | 17 | x | 38 | x | x | x | x
CC1(C(=O)Nc2ccc3c(c2)OCCO3)CN(S(C)(=O)=O)CC(=O)N1Cc1cccs1 (configuration not stated) | x | -1 | x | 21 | x | x | x | x
CCOC(=O)N1CCN(S(=O)(=O)c2cc(OCC(=O)NC3CCCCC3)c(C)cc2Cl)CC1 | -1 | 20 | 1 | 21 | -16 | -29 | x | x
Cc1ccc2nc(-c3ccc(F)cc3)c(CC3CCCCC3)n2c1 | x | -1 | x | -11 | x | x | x | x
COc1cc(OC)c2cc(C(=O)N/N=C/c3cccc(OC)c3O)[nH]c2c1 | 77* | 16 | -1 | 32 | -12 | 13 | 72* | 10
COc1ccc(NC(=O)CCNS(=O)(=O)c2cccc3nsnc23)cc1OC | 84* | 3 | -7 | 2 | -1 | -4 | 30 | 25*
